From ChEMBL document CHEMBL1221380, “Structure-activity relationships of mononuclear metal-thiosemicarbazone complexes endowed with potent antiplasmodial and antiamoebic activities” (Bioorg Med Chem, 2010) come the findings set out here.

One test concerns Entamoeba histolytica. The test can be described thus: Antiamoebic activity against Entamoeba histolytica HM1:IMSS after 72 hrs by microplate method. Format: functional, organism-based. As to conditions: HM-1:IMSS. In outline: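 Trophozoites grown in TYI-S-33 medium; samples dissolved in DMSO then medium to 1 mg/mL, diluted to 0.1 mg/mL, twofold serial dilutions in plate; final DMSO ≤0.1%. 10^5 organisms/mL added, plate gassed with nitrogen 10 min, 37 °C for 72 h. OD at 490 nm; % inhibition vs log dose, linear regression for IC50. Triplicates, repeated thrice; metronidazole standard.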

A further test deals with Plasmodium falciparum. The test is described as follows: Antiplasmodial activity against Plasmodium falciparum W2 after 24 hrs by [3H]hypoxanthine incorporation assay. Type of test: functional, organism-based. In outline:
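Chloroquine-resistant, mefloquine-sensitive W2 clone grown in human O+ erythrocytes in RPMI 1640 with 10% human plasma; 1–2% parasitemia, 2.5% hematocrit. Five concentrations in 4% DMSO in hypoxanthine-free RPMI, 24 h. [3H]-hypoxanthine uptake vs untreated wells; IC50 from triplicates, mefloquine standard.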

Test [1] can be described thus: Cytotoxicity against BALB/c mouse splenocyte by [3H]thymidine incorporation assay. Format: cell-based. The procedure, abridged: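 Splenocytes (5 × 10^6 per well) in DMEM with 10% FCS and 50 µg/mL gentamycin; tested at 1.1, 3.3, 11, 33 and 100 µg/mL in triplicate with 3H-thymidine (1 µCi per well), 24 h, 37 °C, 5% CO2. Value is highest non-cytotoxic concentration, i.e. reducing incorporation by under 10% versus untreated.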

A short description of test [2]: Inhibition of beta-hematin formation after 18 hrs by microtiter plate assay. Format: functional.

Molecules are shown by their SMILES. pIC50: −log10 of the molar value.

For the molecule `S=C(N/N=C/c1ccco1)N1CCCCCC1`, the pIC50 (commonly the negative decadic logarithm of the IC50, by convention in mol/L) is 4.92 in the test on Entamoeba histolytica and 4.45 in the test on Plasmodium falciparum. Besides, the highest non-cytotoxic concentration in test [1] was greater than 100 µg/mL.
In the same order, the values of `S=C(N/N=C/c1ccco1)NC1CCCCC1` are 4.99, 4.69 and 33 µg/mL.
For the molecule `CC1CCN(C(=S)N/N=C/c2ccco2)CC1`, the negative logarithm of the IC50 (pIC50) with Entamoeba histolytica is 5.10; with Plasmodium falciparum it was 4.44. For the same molecule, the highest non-cytotoxic concentration in test [1] is 100 µg/mL.
The like results for `CN(C(=S)N/N=C/c1ccco1)C1CCCCC1` were, in that order, 5.04, 4.66 and greater than 100 µg/mL.
Take `CCN(CC)CCCC(C)Nc1ccnc2cc(Cl)ccc12.O=P(O)(O)O.O=P(O)(O)O` (centres undefined) [CHLOROQUINE PHOSPHATE]: the IC50 (as a rule, the concentration that inhibits the measured activity by half) in test [2] came out at 1.3 µg/mL.
For `OC(c1cc(C(F)(F)F)nc2c(C(F)(F)F)cccc12)C1CCCCN1` (centres undefined) [MEFLOQUINE], the pIC50 in the test on Plasmodium falciparum is 7.41.
